From PubChem BioAssay
Sampled rows, rich in hits. Any-hit rate of the full collection: about 2.8%.
PAFAH1B2 FP inh: PAFAH1B2 enzyme inhibitors, primary screen, biochemical, fluorescence polarization, human; AID 492953, 2010; recombinant PAFAH1B2, FP-rhodamine activity probe; hit rate 1.2% among 340,000; Platelet-activating factor acetylhydrolase IB subunit alpha2 (Homo sapiens), P68402; inhibition, % at 3.39 µM;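 active = inhibition above the mean of all tested compounds plus 3 SD, cut at about 24% in these data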;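 also: 0% = enzyme with DMSO and 100% = wells lacking PAFAH1B2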
pPAFAH inh: pPAFAH enzyme inhibitors, primary screen, biochemical, fluorescence polarization, human; recombinant pPAFAH, FP-rhodamine probe fluorescence polarization; AID 463082, 2010; Platelet-activating factor acetylhydrolase (Homo sapiens), Q13093; hit rate 1.5% among 330,000; inhibition, % at 3.39 µM;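 active = inhibition above the mean inhibition across the screen plus 3 SD, cut at about 25% in these data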;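 also: inhibitors block binding of the rhodamine activity-based probe so polarization drops; 0% = enzyme with DMSO and 100% = wells lacking pPAFAH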
ABHD4 inh: ABHD4 inhibitors, primary screen, biochemical, fluorescence polarization, mouse; (Lyso)-N-acylphosphatidylethanolamine lipase (Mus musculus), Q8VD66; purified mABHD4, FP-Rh probe fluorescence polarization; inhibition, % at 8.92 µM; hit rate 0.54% among 370,000; AID 720543, 2013;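 active = inhibition exceeding the mean over every tested compound plus 3 SD, cut at about 30% in these data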;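 also: 0% = plate median of compound wells and 100% = S159A mutant with DMSO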
Target sequence (Q8VD66 whole entry, looked up): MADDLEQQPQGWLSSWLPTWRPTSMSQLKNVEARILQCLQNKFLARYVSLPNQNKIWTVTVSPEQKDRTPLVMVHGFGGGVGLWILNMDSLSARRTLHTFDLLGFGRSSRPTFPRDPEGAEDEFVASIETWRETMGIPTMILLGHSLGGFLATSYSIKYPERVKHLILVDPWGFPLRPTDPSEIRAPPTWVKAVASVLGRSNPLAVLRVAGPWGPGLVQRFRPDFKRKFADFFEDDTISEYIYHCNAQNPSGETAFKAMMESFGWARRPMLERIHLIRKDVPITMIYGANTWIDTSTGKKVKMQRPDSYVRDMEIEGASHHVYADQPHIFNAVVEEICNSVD
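assay system = mABHD4 protein | compound dosing = single nominal dose of 8.92 µM, 0.89% DMSO final | read-out basis = percent inhibition of probe binding, normalized to plate controls | schedule = Enzyme–compound pre-incubation 45 min, then probe 60 min, both 25 °C | detection = fluorescence polarization, excitation 525 nm, emission 598 nm, BODIPY TMR filters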
PAFAH2 inh: PAFAH2 enzyme inhibitors, primary screen, biochemical, fluorescence polarization, human | Platelet-activating factor acetylhydrolase 2, cytoplasmic (Homo sapiens), Q99487 | recombinant PAFAH2, FP-rhodamine activity probe | inhibition, % at 3.39 µM | hit rate 0.99% among 340,000 | AID 492956, 2010;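 active = inhibition above the mean over all tested compounds plus 3 SD, cut at about 30% in these data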;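 also: inhibitors block probe labeling of enzyme so polarization drops; 0% = enzyme with DMSO and 100% = wells lacking PAFAH2 protein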
PAFAH1B3 FP inh: PAFAH1B3 enzyme inhibitors, primary screen, biochemical, fluorescence polarization, human. Platelet-activating factor acetylhydrolase IB subunit alpha1 (Homo sapiens), Q15102. recombinant PAFAH1B3, FP-rhodamine probe. inhibition, % at 3.39 µM. hit rate 0.28% among 340,000;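 active = inhibition above the screen-wide average of all tested compounds plus 3 SD, cut at about 25% in these data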;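 also: 0% = enzyme with DMSO only and 100% = wells lacking PAFAH1B3 protein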
Target sequence (Q15102 whole entry, looked up): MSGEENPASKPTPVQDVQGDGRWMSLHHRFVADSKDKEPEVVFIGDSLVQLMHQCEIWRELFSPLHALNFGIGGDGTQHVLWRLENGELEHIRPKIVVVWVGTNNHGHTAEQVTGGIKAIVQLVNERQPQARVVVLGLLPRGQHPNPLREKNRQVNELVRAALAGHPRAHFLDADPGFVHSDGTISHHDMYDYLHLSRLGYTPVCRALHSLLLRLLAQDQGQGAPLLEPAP
HTRA1 inh: HTRA1 serine protease inhibitors, primary screen, biochemical, fluorescence polarization, HTS; Q92743; recombinant HTRA1, FP-rhodamine activity-based probe; inhibition, % at 5.96 µM; hit rate 0.5% among 340,000; in the data active = inhibition above about 36%;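 also: 0% = enzyme with DMSO and 100% = wells lacking enzyme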
* marks the source's active call; other numbers are inactive results.

How did CCN(CC)C(=O)CC[C@@H]1CC[C@]2(CCCN(C(=O)c3ccco3)C2)O1 do in these assays?
ABHD4 inh: 0

Results for CC1CCCC(NC(=O)COC(=O)CCC2CCCC2)C1C (configuration not stated) ?
PAFAH1B2 FP inh: 2; pPAFAH inh: 28*; ABHD4 inh: 3; PAFAH2 inh: -6; PAFAH1B3 FP inh: -4; HTRA1 inh: -6

What do the screens show for `C#CCN1C(=O)[C@]2(NCCc3c2[nH]c2ccc(OC)cc32)c2cc(F)ccc21`?
ABHD4 inh: 4

How did COc1ccc(-c2cc(C3CC3)nc3sc(C#N)c(N)c23)cc1 do in these assays?
PAFAH1B2 FP inh: 0; pPAFAH inh: 31*; ABHD4 inh: 25; PAFAH2 inh: -5; PAFAH1B3 FP inh: 4; HTRA1 inh: -34

Results for CC(C)CC(C(=O)O)N1C(=O)C2C3CC(C2C1=O)C1C(c2ccccc2)c2sc(=O)[nH]c2SC31 (configuration not stated) ?
PAFAH1B2 FP inh: 40*; pPAFAH inh: 6; ABHD4 inh: 1; PAFAH2 inh: -1; PAFAH1B3 FP inh: -2; HTRA1 inh: 7

How did N#Cc1ccc(CC(=O)c2ccccc2)[nH]c1=O do in these assays?
PAFAH1B2 FP inh: 10; ABHD4 inh: 43*; PAFAH2 inh: 4; PAFAH1B3 FP inh: 12; HTRA1 inh: 28

What do the screens show for `O=[N+]([O-])c1ccc(O)c2ncccc12`?
PAFAH1B2 FP inh: 11; pPAFAH inh: 7; ABHD4 inh: 26; PAFAH2 inh: 4; PAFAH1B3 FP inh: 16; HTRA1 inh: 32

How did COc1ccc(NS(=O)(=O)c2cc(C(=O)OC(C)C(=O)N3CCOCC3)ccc2Cl)cc1 (configuration not stated) do in these assays?
PAFAH1B2 FP inh: 1; pPAFAH inh: 1; ABHD4 inh: 3; PAFAH2 inh: -1; PAFAH1B3 FP inh: 12; HTRA1 inh: 2

How did O=C1CC(c2ccc(O)cc2)Oc2cc(O)cc(O)c21 (configuration not stated) do in these assays?
PAFAH1B2 FP inh: 2; pPAFAH inh: 4; ABHD4 inh: -6; PAFAH2 inh: -6; PAFAH1B3 FP inh: 6; HTRA1 inh: 7

Results for Cc1ccc(-c2cc(-c3nnc(SCC(=O)NC4CCCCC4)n3N)[nH]n2)cc1 ?
ABHD4 inh: -2

What do the screens show for `CC1CCc2c(sc(NC(=O)c3ccc(Cn4cc([N+](=O)[O-])cn4)o3)c2C#N)C1` (configuration not stated)?
PAFAH1B2 FP inh: 15; pPAFAH inh: 31*; ABHD4 inh: 12; PAFAH2 inh: 13; PAFAH1B3 FP inh: 0; HTRA1 inh: -20

How did N#C/C(=C\c1ccc(OCc2ccc(F)cc2)cc1)C(=O)Nc1cccc(C(=O)O)c1 do in these assays?
PAFAH1B2 FP inh: 6; pPAFAH inh: 1; ABHD4 inh: -13; PAFAH2 inh: -22; PAFAH1B3 FP inh: 4; HTRA1 inh: 0

Results for N#Cc1cc2c(nc1SCC(O)CS(=O)(=O)Cc1ccc(Cl)cc1)CCCC2 (configuration not stated) ?
PAFAH1B2 FP inh: 30*; pPAFAH inh: 14; ABHD4 inh: -16; PAFAH2 inh: 10; PAFAH1B3 FP inh: -2; HTRA1 inh: -32

How did Cc1cc(NC(=O)C2(c3ccccc3)CCCC2)no1 do in these assays?
PAFAH1B2 FP inh: 25*; pPAFAH inh: -4; ABHD4 inh: -1; PAFAH2 inh: 4; PAFAH1B3 FP inh: 5; HTRA1 inh: -5

What do the screens show for `CCC(C)N(C(=O)c1ccc(CNC(=O)c2cccc(Br)c2)cc1)C(C)CC` (configuration not stated)?
ABHD4 inh: -5

Results for O=C(COC(=O)c1ccc(OC(F)F)cc1)NC(=O)NC1CCCC1 ?
PAFAH1B2 FP inh: 3; pPAFAH inh: 5; ABHD4 inh: 9; PAFAH2 inh: 12; PAFAH1B3 FP inh: 2; HTRA1 inh: 30

Results for COc1ccc2oc(C(=O)Nc3ccc(N4CCOCC4)cc3)c(C)c2c1 ?
PAFAH1B2 FP inh: 3; pPAFAH inh: 52*; ABHD4 inh: 7; PAFAH2 inh: 13; PAFAH1B3 FP inh: 4; HTRA1 inh: -10

What do the screens show for `CC(=O)Nc1cccc(/C(C)=N/Nc2nc3ccccc3s2)c1`?
PAFAH1B2 FP inh: 6; pPAFAH inh: 7; ABHD4 inh: 12; PAFAH2 inh: 8; PAFAH1B3 FP inh: 6; HTRA1 inh: -11

What do the screens show for `COc1ccc2[nH]c(C(=O)N/N=C/c3ccccc3OC)cc2c1`?
PAFAH1B2 FP inh: 3; pPAFAH inh: 7; ABHD4 inh: -27; PAFAH2 inh: -4; PAFAH1B3 FP inh: 8; HTRA1 inh: -16

What do the screens show for `CCN(CC)c1ccc(NC(=O)CN(C)Cc2cccs2)cc1`?
PAFAH1B2 FP inh: 4; pPAFAH inh: 26*; ABHD4 inh: 21; PAFAH2 inh: 7; PAFAH1B3 FP inh: 6; HTRA1 inh: 15

What do the screens show for `COc1ccc(NS(=O)(=O)c2ccc(C)c(C(=O)N(C)Cc3ccc(C)cc3)c2)cc1`?
PAFAH1B2 FP inh: -1; pPAFAH inh: 28*; ABHD4 inh: 3; PAFAH2 inh: 7; PAFAH1B3 FP inh: 9; HTRA1 inh: -10

Results for O=C1NC(=O)/C(=C/c2ccccc2Oc2ccc(Cl)cc2)S1 ?
PAFAH1B2 FP inh: 28*; pPAFAH inh: 14; ABHD4 inh: -4; PAFAH2 inh: 0; PAFAH1B3 FP inh: 0; HTRA1 inh: -12

What do the screens show for `COCCNC[C@@]12CO[C@H](c3ccc(Cl)cc3)N1[C@@H](c1ccc(Cl)cc1)SC2`?
ABHD4 inh: -13

How did C[C@H]1CN([C@@H](C)CO)C(=O)c2cccc(NC(=O)Nc3ccc(C(F)(F)F)cc3)c2O[C@@H]1CN(C)C(=O)Nc1ccc(F)cc1 do in these assays?
PAFAH1B2 FP inh: 52*; pPAFAH inh: 3; ABHD4 inh: -31; PAFAH2 inh: -24; PAFAH1B3 FP inh: -13; HTRA1 inh: -46

How did COc1ccc(-c2nn(CCC(=O)O)cc2/C=C2\SC(N)=NC2=O)cc1 do in these assays?
PAFAH1B2 FP inh: 4; pPAFAH inh: -3; ABHD4 inh: 0; PAFAH2 inh: 3; PAFAH1B3 FP inh: 16; HTRA1 inh: 2

How did COc1ccc(-c2cc(C(F)(F)F)c(C#N)c(=O)[nH]2)cc1 do in these assays?
PAFAH1B2 FP inh: 2; pPAFAH inh: -2; ABHD4 inh: -5; PAFAH2 inh: -5; PAFAH1B3 FP inh: -4; HTRA1 inh: -6

What do the screens show for `COCCCn1cc(CN2CC=CS2(=O)=O)nn1`?
ABHD4 inh: -5

Results for Cc1ccc(NS(=O)(=O)c2cccc(C(=O)NCC3CCCO3)c2)cc1 (configuration not stated) ?
PAFAH1B2 FP inh: 2; pPAFAH inh: 31*; ABHD4 inh: -1; PAFAH2 inh: 0; PAFAH1B3 FP inh: 3; HTRA1 inh: -10

Results for CCCCCCNC(=O)c1c(N)[nH]c(C(=O)c2ccccc2)c1-c1ccc(O)cc1 ?
ABHD4 inh: -1
